Tested on: Mus musculus
Experiment: Subacute toxicity in ICR mouse assessed as effect on renal architecture at 100 to 1000 mg/kg, administered once a day via oral gavage for 14 days by hematoxylin/eosin-staining based microscopic analysis
Assay type: organism-based
Settings: in vivo, 336 h
Summary of the method: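 Same 14-day daily oral gavage design as the subacute study (ICR mice, 5 per sex per group, 100/500/1000 mg/kg or vehicle). Liver and kidney taken after anesthesia on day 15, processed routinely, cut as 5 μm paraffin sections, stained with hematoxylin and eosin and examined microscopically.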

**Q.** How did the Activity turn out when `CCCC(=O)Nc1ccn([C@@H]2O[C@H](CO[P@@](=O)(N[C@@H](C)C(=O)OC(C)C)Oc3ccccc3)[C@@H](O)[C@@]2(C)F)c(=O)n1` was run?
**A.** Non-Toxic

— ChEMBL document CHEMBL4011639, “Discovery of Novel Nucleotide Prodrugs with Improved Potency Against HCV Variants Carrying NS5B S282T Mutation” (J Med Chem, 2017)
